Assay results as given in ChEMBL document CHEMBL1138509, “Synthesis and biological activities of topoisomerase I inhibitors, 6-arylmethylamino analogues of edotecarin” (J Med Chem, 2009).

What was measured:
DNA topoisomerase 1 = biological target: T1, DNA topoisomerase 1 (Homo sapiens, UniProt P11387); assay: Inhibition of human DNA topoisomerase 1-mediated DNA cleavage assessed as relaxation of supercoiled pBR322 plasmid DNA after 15 mins by densitometer
T1 sequence (P11387 whole entry): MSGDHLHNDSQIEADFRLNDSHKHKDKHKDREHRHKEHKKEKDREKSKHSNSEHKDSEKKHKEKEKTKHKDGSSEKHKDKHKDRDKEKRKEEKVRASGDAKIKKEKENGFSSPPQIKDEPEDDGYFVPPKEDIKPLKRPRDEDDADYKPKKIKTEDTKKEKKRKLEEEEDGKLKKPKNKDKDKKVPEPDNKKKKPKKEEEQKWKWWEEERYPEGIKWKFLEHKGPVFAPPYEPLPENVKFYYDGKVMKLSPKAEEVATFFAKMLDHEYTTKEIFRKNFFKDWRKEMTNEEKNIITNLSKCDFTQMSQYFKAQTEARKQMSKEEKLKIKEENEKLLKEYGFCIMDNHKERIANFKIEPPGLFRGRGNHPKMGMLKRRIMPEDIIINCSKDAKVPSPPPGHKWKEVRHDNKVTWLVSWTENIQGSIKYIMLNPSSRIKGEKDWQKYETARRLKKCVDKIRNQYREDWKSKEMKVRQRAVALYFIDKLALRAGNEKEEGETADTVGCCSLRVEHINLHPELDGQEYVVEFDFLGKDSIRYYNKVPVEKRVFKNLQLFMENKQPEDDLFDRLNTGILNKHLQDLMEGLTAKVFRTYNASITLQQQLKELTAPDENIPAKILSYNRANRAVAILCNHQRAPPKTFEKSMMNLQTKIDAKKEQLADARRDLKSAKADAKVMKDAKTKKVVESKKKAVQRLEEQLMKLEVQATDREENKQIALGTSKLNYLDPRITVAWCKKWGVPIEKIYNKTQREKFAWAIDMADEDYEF

P388/S = assay: Cytotoxicity against mouse P388/S cells after 72 hrs by colorimetric tetrazolium-formazan method; assay type: functional, cell-based
Summary of the method: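 Murine leukaemia P388 cells were exposed to compound for 72 h. Viability was read by the colorimetric tetrazolium-formazan method.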

MKN-45 [1] = assay: Cytotoxicity against human MKN45 cells after 72 hrs; assay type: functional, cell-based; details: MKN-45, 72 h
Summary of the method: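 MKN-45 human stomach cancer cells were incubated with compound for 72 h. Cytotoxicity was measured by the colorimetric tetrazolium-formazan method and by sulforhodamine B dye staining.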

DLD-1 = assay: Cytotoxicity against human DLD1 cells after 72 hrs; assay type: functional, cell-based; details: DLD-1, 72 h
[2] = Inhibition of PKC
Summary of the method: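 Protein kinase C inhibition assay, with Histone II-As as substrate.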

[3] = biological target: Epidermal growth factor receptor (Homo sapiens, UniProt P00533); assay: Inhibition of EGFR
Epidermal growth factor receptor, sequence (P00533 whole entry): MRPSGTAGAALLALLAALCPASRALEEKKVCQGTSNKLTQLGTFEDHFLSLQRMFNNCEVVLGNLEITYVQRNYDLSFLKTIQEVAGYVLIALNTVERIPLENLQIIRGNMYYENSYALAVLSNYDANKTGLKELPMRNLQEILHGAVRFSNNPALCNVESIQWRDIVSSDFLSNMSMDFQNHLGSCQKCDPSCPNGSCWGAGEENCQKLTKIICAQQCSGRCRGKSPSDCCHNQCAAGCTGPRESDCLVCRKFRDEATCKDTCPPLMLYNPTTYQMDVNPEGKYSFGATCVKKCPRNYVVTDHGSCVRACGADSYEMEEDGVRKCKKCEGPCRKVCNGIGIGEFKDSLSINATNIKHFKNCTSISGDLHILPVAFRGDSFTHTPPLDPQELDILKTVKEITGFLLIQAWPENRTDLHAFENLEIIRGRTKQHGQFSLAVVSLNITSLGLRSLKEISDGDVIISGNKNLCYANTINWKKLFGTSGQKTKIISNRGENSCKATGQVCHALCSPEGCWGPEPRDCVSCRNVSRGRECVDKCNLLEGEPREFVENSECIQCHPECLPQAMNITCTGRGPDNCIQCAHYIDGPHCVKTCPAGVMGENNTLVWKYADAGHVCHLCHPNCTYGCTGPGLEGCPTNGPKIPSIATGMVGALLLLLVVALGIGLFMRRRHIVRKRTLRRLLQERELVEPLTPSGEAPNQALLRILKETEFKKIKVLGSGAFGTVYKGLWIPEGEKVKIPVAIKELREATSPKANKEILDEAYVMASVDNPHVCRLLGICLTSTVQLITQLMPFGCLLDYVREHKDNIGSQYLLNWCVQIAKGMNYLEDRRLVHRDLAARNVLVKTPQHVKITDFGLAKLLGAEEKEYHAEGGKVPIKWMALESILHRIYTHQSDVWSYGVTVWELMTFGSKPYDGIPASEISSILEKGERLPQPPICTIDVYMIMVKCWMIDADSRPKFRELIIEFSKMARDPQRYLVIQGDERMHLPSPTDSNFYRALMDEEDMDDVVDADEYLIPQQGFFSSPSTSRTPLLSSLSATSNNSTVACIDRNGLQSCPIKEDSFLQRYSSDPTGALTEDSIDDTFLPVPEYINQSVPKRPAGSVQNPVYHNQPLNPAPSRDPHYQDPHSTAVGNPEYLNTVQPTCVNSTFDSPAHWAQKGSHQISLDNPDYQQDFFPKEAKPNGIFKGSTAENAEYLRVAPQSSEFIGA
Summary of the method: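 Kinase-inhibition assay against EGF receptor kinase, with Poly(Glu4Tyr1) as substrate.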

MKN-45 [4] = assay: Antitumor activity in human MKN45 cells xenografted iv dosed nude mouse assessed as tumor growth inhibition administered 5 times per week for 2 weeks at tumor growth of >= 0.2 cm2; assay type: functional
Summary of the method: (§1)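 Human MKN-45 (stomach) or MX-1 (breast) cells implanted subcutaneously into a side flank of nude mice. Compound given iv five times/week. GID₇₅ is the approximate dose giving 75% growth inhibition. LD₁₀ is the approximate 10% lethal dose at that schedule. Safety margin is LD₁₀/GID₇₅.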

Mus musculus [5] = assay: Toxicity in human MKN45 cells xenografted iv dosed nude mouse; assay type: organism-based, MKN-45; details: in vivo
Summary of the method: (§2)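 Toxicity was taken as LD10, the approximate dose lethal to 10% of nude mice at the treatment schedule. Mice bore subcutaneous side-flank MKN-45 or MX-1 xenografts and received iv dosing, either five times/week or twice/week for two consecutive weeks.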

[6] = Safety margin, ratio of LD10 for nude mouse to GID75 for human MKN45 cells; assay type: toxicity, cell-based; details: mkn-45
Summary of the method: (§3)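 Nude mice carried MKN-45 or MX-1 tumours implanted subcutaneously in a side flank. Compounds were given iv, either five times/week or twice/week for two consecutive weeks. The twice/week arm started once tumours reached 0.2 cm³ or larger. GID75 is the approximate dose giving 75% tumour growth inhibition, and LD10 is the approximate 10% lethal dose at that schedule. Safety margin = LD10/GID75.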

MX1 = assay: Antitumor activity in human MX1 cells xenografted iv dosed nude mouse assessed as tumor growth inhibition administered 5 times per week for 2 weeks at tumor growth of >= 0.2 cm2; assay type: functional; summary of the method: as §1
Mus musculus [7] = assay: Toxicity in human MX1 cells xenografted iv dosed nude mouse; assay type: organism-based; details: in vivo; summary of the method: as §2
[8] = Safety margin, ratio of LD10 for nude mouse to GID75 for human MX1 cells; assay type: toxicity, cell-based; summary of the method: as §3

For `O=C1c2c(c3c4ccc(O)cc4n([C@@H]4O[C@H](CO)[C@@H](O)[C@H](O)[C@H]4O)c3c3[nH]c4cc(O)ccc4c23)C(=O)N1NC(CO)CO` [EDOTECARIN], the EC50 (DNA topoisomerase 1) was 0.051 µM, the IC50 (P388/S) was 0.0015 µM and the IC50 (MKN-45 [1]) was 0.0048 µM. For the same compound, the IC50 (DLD-1) was 0.07 µM, the IC50 [2] was 18 µM and the IC50 [3] was over 200 µM. The GID75 (MKN-45 [4]) was 45 mg/m2, the LD10 (Mus musculus [5]) was over 1600 mg/m2 and the selectivity ratio [6] was over 36. The GID75 (MX1) was 160 mg/m2, the LD10 (Mus musculus [7]) was over 2000 mg/m2 and the selectivity ratio [8] was over 13.
